This note sets out measurements from publication PMC10603355 (Journal for Immunotherapy of Cancer, 2023).

Experiment [1] deals with splenocytes of HHDII/DR1 mice (T-cell IFNγ response). Kind of experiment: IFNγ ELISpot on splenocytes of peptide-immunized HLA-A2 transgenic. The class given is in vivo, mouse. The note with it: for IFNγ response after immunization with wt peptide: HHDII/DR1 mice, tested against wt or Hcit peptides (figure 2B); for Modification specificity of IFNγ response (Hcit versus wt peptide): HHDII/DR1 and HHDII mice immunized with long Hcit peptide (figure 2A); for Effect of CD4 or CD8 blocking antibody on IFNγ response, ex vivo: HHDII/DR1 mice immunized with long Hcit peptide, 20 µg/mL anti-CD4 or anti-CD8 (figure 1C). The gist of the method: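 HHDII/DR1 or HHDII mice get 25 µg peptide s.c. (stock 1 mg/mL in 20% DMSO/PBS) with 5 µg each CpG ODN 1826 and monophosphoryl lipid A in PBS on days 1, 8 and 15. Spleens taken day 21. 5×10^5 splenocytes/well in quadruplicate are restimulated with peptide for 40 h at 37°C, 5% CO2. IFNγ spots are counted automatically and reported as mean spots/million splenocytes per mouse; n=3 per group.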

Another experiment relates to HLA-A2 on T2 cells. Kind of experiment: T2 binding assay. The class given is cell-based, human. To be noted: different peptide concentrations; three independent experiments (figure 3C,D). The gist of the method: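 T2 cells (2×10^6/mL) are incubated overnight at 37°C with peptide (dilutions prepared at 400, 40 and 4 µg/mL before mixing) and recombinant human β2-microglobulin (prepared at 800 ng/mL). Brefeldin A is added for 1 h before anti-HLA-A2 FITC staining and flow cytometry. Binding is taken as median fluorescence intensity; three independent experiments, two-way ANOVA.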

Another experiment relates to B16 HHDII melanoma cells. Kind of experiment: In vivo antitumor study, B16 HHDII tumor in HHDII mice. To be noted: aggressive mouse B16 melanoma model, peptide vaccination. The gist of the method:
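HHDII mice receive 5×10^4 B16 HHDII cells s.c. on day 1, then peptide plus CpG/MPLA adjuvant on days 4, 8 and 11. In depletion arms, anti-CD4 (GK1.5) or anti-CD8 (2.43) is given i.p., 500 µg day 4 and 300 µg days 8 and 11. Tumours are checked twice weekly, with euthanasia near 15 mm diameter; n=5–10 per group.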

As for VLAAVY-Hcit-AL [Aldo 209-217Hcit], in experiment [1] (HHDII/DR1 mice immunized with Aldo 204-219Hcit or Cyk8 112-132Hcit (figure 2C)), the “IFNγ response to short peptide in mice immunized with the long Hcit peptide” value is reported as “strong responses”. The “HLA-A2 binding affinity of Hcit peptide compared with corresponding wt peptide” value in the experiment with HLA-A2 on T2 cells is listed as “higher binding affinity”. Moreover, the survival entry with B16 HHDII melanoma cells is “at least 50%”. On to “Cyk8 112–132wt: wild type (native) long cytokeratin 8 peptide (LEQQNKMLETKWSLLQQQKTA; UniProt P05787 112-132, looked up, fragment)”, for which the “IFNγ response after immunization with wt peptide” value in experiment [1] is “failed to stimulate detectable IFNγ immune responses”. With “YVTE-Hcit-VLAAVY-Hcit-ALSD [Aldo 204-219Hcit]”, in experiment [1], the “Modification specificity of IFNγ response (Hcit versus wt peptide)” value is “strong modification specific responses” and the “Effect of CD4 or CD8 blocking antibody on IFNγ response, ex vivo” value is given as “not affected by either of the blocking antibody”. The matching figures for “LEQQN-Hcit-MLET- Hcit-WSLLQQQ- Hcit-T [Cyk8 112-132Hcit]”: “strong modification specific responses” and “either anti-CD8 or anti-CD4 antibody significantly reduced the immune response”. In the case of “Aldo 204–219wt: wild type (native) long aldolase A peptide (YVTEKVLAAVYKALSD; UniProt P04075 204-219, looked up, fragment)”, the “IFNγ response after immunization with wt peptide” value in experiment [1] is reported as “failed to stimulate detectable IFNγ immune responses”.
